# Columns and labels:
# Format in all cases: functional, cell-based
# [1] = test system: PANC-1; experiment: Cytotoxicity against human PANC1 cells after 4 days by modified propidium iodide monolayer assay; conditions: PANC-1, 96 h
# Summary of the method: (§1)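 Part of a 36-line human tumor cell panel. Proliferation inhibition was measured over a range of concentrations, and an IC50 was derived for each cell line from its concentration–response.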
# [2] = test system: CWR22R; experiment: Cytotoxicity against human 22RV1 cells after 4 days by modified propidium iodide monolayer assay; conditions: 22Rv1, 96 h; summary of the method: as §1
# [3] = Cytotoxicity against human 529L cells after 4 days by modified propidium iodide monolayer assay; conditions: 96 h; summary of the method: as §1
# [4] = test system: LNCaP; experiment: Cytotoxicity against human LNCAP cells after 4 days by modified propidium iodide monolayer assay; conditions: 96 h; summary of the method: as §1
# [5] = test system: HCT-116; experiment: Cytotoxicity against human HCT116 cells after 4 days by modified propidium iodide monolayer assay; conditions: HCT-116, 96 h; summary of the method: as §1
# [6] = Cytotoxicity against human PC3M cells after 4 days by modified propidium iodide monolayer assay; conditions: PC-3M, 96 h; summary of the method: as §1
# [7] = Cytotoxicity against human 944L cells after 4 days by modified propidium iodide monolayer assay; conditions: 96 h; summary of the method: as §1
# [8] = Cytotoxicity against human 520L cells after 4 days by modified propidium iodide monolayer assay; conditions: 96 h; summary of the method: as §1
# [9] = Cytotoxicity against human 1619L cells after 4 days by modified propidium iodide monolayer assay; conditions: 96 h; summary of the method: as §1
# [10] = Cytotoxicity against human 401NL cells after 4 days by modified propidium iodide monolayer assay; conditions: 96 h; summary of the method: as §1
# [11] = test system: HT-29; experiment: Cytotoxicity against human HT29 cells after 4 days by modified propidium iodide monolayer assay; conditions: HT-29, 96 h; summary of the method: as §1
# [12] = Cytotoxicity against human 486L cells after 4 days by modified propidium iodide monolayer assay; conditions: 96 h; summary of the method: as §1
# [13] = Cytotoxicity against human 629L cells after 4 days by modified propidium iodide monolayer assay; conditions: 96 h; summary of the method: as §1
# [14] = Cytotoxicity against human 1657L cells after 4 days by modified propidium iodide monolayer assay; conditions: 96 h; summary of the method: as §1
# [15] = Cytotoxicity against human 289L cells after 4 days by modified propidium iodide monolayer assay; conditions: 96 h; summary of the method: as §1
# [16] = Cytotoxicity against human 393NL cells after 4 days by modified propidium iodide monolayer assay; conditions: 96 h; summary of the method: as §1
# [17] = Cytotoxicity against human 1781L cells after 4 days by modified propidium iodide monolayer assay; conditions: 96 h; summary of the method: as §1
# [18] = Cytotoxicity against human 536L cells after 4 days by modified propidium iodide monolayer assay; conditions: 96 h; summary of the method: as §1
# [19] = test system: DU-145; experiment: Cytotoxicity against human DU145 cells after 4 days by modified propidium iodide monolayer assay; conditions: DU-145, 96 h; summary of the method: as §1
# [20] = Cytotoxicity against human 1138L cells after 4 days by modified propidium iodide monolayer assay; conditions: 96 h; summary of the method: as §1
# [21] = Cytotoxicity against human 251L cells after 4 days by modified propidium iodide monolayer assay; conditions: 96 h; summary of the method: as §1
# [22] = Cytotoxicity against human 1752L cells after 4 days by modified propidium iodide monolayer assay; conditions: 96 h; summary of the method: as §1
# [23] = Cytotoxicity against human 899L cells after 4 days by modified propidium iodide monolayer assay; conditions: 96 h; summary of the method: as §1
# [24] = Cytotoxicity against human 1218L cells after 4 days by modified propidium iodide monolayer assay; conditions: 96 h; summary of the method: as §1
# [25] = test system: MCF7; experiment: Cytotoxicity against human MCF7 cells after 4 days by modified propidium iodide monolayer assay; conditions: MCF7, 96 h; summary of the method: as §1
# [26] = Cytotoxicity against human 394NL cells after 4 days by modified propidium iodide monolayer assay; conditions: 96 h; summary of the method: as §1
# [27] = Cytotoxicity against human 514L cells after 4 days by modified propidium iodide monolayer assay; conditions: 96 h; summary of the method: as §1
# [28] = Cytotoxicity against human 276L cells after 4 days by modified propidium iodide monolayer assay; conditions: 96 h; summary of the method: as §1
# [29] = Cytotoxicity against human 498NL cells after 4 days by modified propidium iodide monolayer assay; conditions: 96 h; summary of the method: as §1
# [30] = Cytotoxicity against human 526L cells after 4 days by modified propidium iodide monolayer assay; conditions: 96 h; summary of the method: as §1
# [31] = test system: OVCAR-3; experiment: Cytotoxicity against human OVCAR-3 cells after 4 days by modified propidium iodide monolayer assay; conditions: OVCAR-3, 96 h; summary of the method: as §1
# [32] = Cytotoxicity against human 462NL cells after 4 days by modified propidium iodide monolayer assay; conditions: 96 h; summary of the method: as §1
# [33] = test system: NCI-H460; experiment: Cytotoxicity against human H460 cells after 4 days by modified propidium iodide monolayer assay; conditions: NCI-H460, 96 h; summary of the method: as §1
# [34] = test system: SF-268; experiment: Cytotoxicity against human SF268 cells after 4 days by modified propidium iodide monolayer assay; conditions: SF-268, 96 h; summary of the method: as §1
# [35] = test system: T-24; experiment: Cytotoxicity against human T24 cells after 4 days by modified propidium iodide monolayer assay; conditions: T-24, 96 h; summary of the method: as §1
# [36] = Cytotoxicity against human 1121L cells after 4 days by modified propidium iodide monolayer assay; conditions: 96 h; summary of the method: as §1
smiles,measurement,setting,value
O=C1NCCc2cc(Br)c(c(Br)c2)Oc2cc(cc(Br)c2O)CCNC(=O)/C(=N/O)C(O)c2cc(Br)c(c(Br)c2)Oc2cc(cc(Br)c2O)C/C1=N\O (stereo not drawn) [BASTADIN 24],IC50,[1],4.23 µg/mL
same,IC70,[1],6.31 µg/mL
same,IC90,[1],9.41 µg/mL
same,IC50,[2],0.46 µg/mL
same,IC70,[2],0.96 µg/mL
same,IC90,[2],5.75 µg/mL
same,IC50,[3],1.7 µg/mL
same,IC70,[3],3.61 µg/mL
same,IC90,[3],7.68 µg/mL
same,IC50,[4],2.47 µg/mL
same,IC70,[4],4.59 µg/mL
same,IC90,[4],8.56 µg/mL
same,IC50,[5],3.87 µg/mL
same,IC70,[5],5.71 µg/mL
same,IC90,[5],8.4 µg/mL
same,IC50,[6],1.29 µg/mL
same,IC70,[6],3.03 µg/mL
same,IC90,[6],7.11 µg/mL
same,IC50,[7],2.28 µg/mL
same,IC70,[7],4.54 µg/mL
same,IC90,[7],9.02 µg/mL
same,IC50,[8],2.6 µg/mL
same,IC70,[8],4.56 µg/mL
same,IC90,[8],7.99 µg/mL
same,IC50,[9],2.77 µg/mL
same,IC70,[9],4.73 µg/mL
same,IC90,[9],8.07 µg/mL
same,IC50,[10],0.55 µg/mL
same,IC70,[10],0.87 µg/mL
same,IC90,[10],8.58 µg/mL
same,IC50,[11],2 µg/mL
same,IC70,[11],3.85 µg/mL
same,IC90,[11],7.44 µg/mL
same,IC50,[12],6.08 µg/mL
same,IC70,[12],11.3 µg/mL
same,IC90,[12],21.1 µg/mL
same,IC50,[13],0.37 µg/mL
same,IC70,[13],0.63 µg/mL
same,IC90,[13],1.67 µg/mL
same,IC50,[14],2.18 µg/mL
same,IC70,[14],4.58 µg/mL
same,IC90,[14],9.64 µg/mL
same,IC50,[15],2.68 µg/mL
same,IC70,[15],4.88 µg/mL
same,IC90,[15],8.87 µg/mL
same,IC50,[16],2.42 µg/mL
same,IC70,[16],4.38 µg/mL
same,IC90,[16],7.9 µg/mL
same,IC50,[17],2.88 µg/mL
same,IC70,[17],4.94 µg/mL
same,IC90,[17],8.5 µg/mL
same,IC50,[18],4.19 µg/mL
same,IC70,[18],6.16 µg/mL
same,IC90,[18],9.08 µg/mL
same,IC50,[19],0.96 µg/mL
same,IC70,[19],2.59 µg/mL
same,IC90,[19],7.04 µg/mL
same,IC50,[20],1.4 µg/mL
same,IC70,[20],3.3 µg/mL
same,IC90,[20],7.74 µg/mL
same,IC50,[21],2.64 µg/mL
same,IC70,[21],5.42 µg/mL
same,IC90,[21],11.1 µg/mL
same,IC50,[22],3.81 µg/mL
same,IC70,[22],5.91 µg/mL
same,IC90,[22],9.16 µg/mL
same,IC50,[23],3.79 µg/mL
same,IC70,[23],5.95 µg/mL
same,IC90,[23],9.35 µg/mL
same,IC50,[24],2.56 µg/mL
same,IC70,[24],4.9 µg/mL
same,IC90,[24],9.37 µg/mL
same,IC50,[25],1.46 µg/mL
same,IC70,[25],3.37 µg/mL
same,IC90,[25],7.78 µg/mL
same,IC50,[26],1.5 µg/mL
same,IC70,[26],3.36 µg/mL
same,IC90,[26],7.54 µg/mL
same,IC50,[27],1.62 µg/mL
same,IC70,[27],3.64 µg/mL
same,IC90,[27],8.17 µg/mL
same,IC50,[28],0.59 µg/mL
same,IC70,[28],2.02 µg/mL
same,IC90,[28],14.9 µg/mL
same,IC50,[29],2.64 µg/mL
same,IC70,[29],4.6 µg/mL
same,IC90,[29],8.01 µg/mL
same,IC50,[30],1.22 µg/mL
same,IC70,[30],3.24 µg/mL
same,IC90,[30],8.63 µg/mL
same,IC50,[31],3.66 µg/mL
same,IC70,[31],5.72 µg/mL
same,IC90,[31],8.94 µg/mL
same,IC50,[32],1.58 µg/mL
same,IC70,[32],3.66 µg/mL
same,IC90,[32],8.46 µg/mL
same,IC50,[33],4.31 µg/mL
same,IC70,[33],6.08 µg/mL
same,IC90,[33],8.57 µg/mL
same,IC50,[34],0.38 µg/mL
same,IC70,[34],0.61 µg/mL
same,IC90,[34],0.96 µg/mL
same,IC50,[35],0.79 µg/mL
same,IC70,[35],2.19 µg/mL
same,IC90,[35],6.24 µg/mL
same,IC50,[36],1.51 µg/mL
same,IC70,[36],3.43 µg/mL
same,IC90,[36],7.81 µg/mL
